Results reported in ChEMBL document CHEMBL1126990, “Design and synthesis of 18F-labeled neurotoxic analogs of MPTP” (J Med Chem, 1993).

How the values were obtained:
Assay type in all cases: ADME
Rattus norvegicus [1] = species: Rattus norvegicus; assay: Maximal rate (Vmax) for oxidation by rat liver MAO
Summary of the method: (§1)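 Rat liver MAO (crude P2 mitochondrial fraction from adult male Wistar rats, in pH 7.4 phosphate buffer) incubated with substrate at 30 μM to 5 mM; colorimetric detection of H2O2 formed. Blanks contained 0.1 mM pargyline. Vmax and Km from linear regression of Lineweaver-Burk plots; means ± SE of n separate experiments; ANOVA with post-hoc Scheffe test.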

MAO = assay: Michaelis-Menten constant (Km) for oxidation by rat liver MAO; summary of the method: as §1
[2] = Ratio between Vmax and Km; summary of the method: as §1
Rattus norvegicus [3] = species: Rattus norvegicus; assay: Maximal rate (Vmax) for oxidation by rat liver MAO (results are means of number of separate experiments, n=5); summary of the method: as §1
[4] = separate experiments, n=5); summary of the method: as §1

| SMILES | Vmax (Rattus norvegicus [1]) | Km (MAO) [µM] | Ratio [2] | Vmax (Rattus norvegicus [3]) | Km [4] [µM] |
| --- | --- | --- | --- | --- | --- |
| CN1CC=C(c2ccccc2CO)CC1 | 273 nM hr-1 (mg of protein)-1 | 370 | 0.74 | – | – |
| CN1CC=C(c2ccccc2CCl)CC1 | – | – | 1.24 | 231 nM hr-1 (mg of protein)-1 | 186 |
